Data taken from ChEMBL document CHEMBL4118197, “The discovery and preclinical evaluation of BMS-707035, a potent HIV-1 integrase strand transfer inhibitor” (Bioorg Med Chem Lett, 2018).
pIC50: −log10 of the molar value.

Key:
[1] = Clearance in Sprague-Dawley rat at 1 mg/kg, iv after 4 hrs; assay type: ADME, organism-based; conditions: in vivo
How it was run: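 Male Sprague-Dawley rats given 1 mpk IV in PEG400/ethanol (90:10); blood sampled at 5 and 30 min and 1, 2 and 4 h post-dose; clearance from plasma profile.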

[2] = molecular target: Human immunodeficiency virus type 1 integrase (Human immunodeficiency virus 1, UniProt Q7ZJM1); assay: Inhibition of HIV1 integrase strand transfer activity
Chain of Human immunodeficiency virus type 1 integrase (Q7ZJM1 whole entry): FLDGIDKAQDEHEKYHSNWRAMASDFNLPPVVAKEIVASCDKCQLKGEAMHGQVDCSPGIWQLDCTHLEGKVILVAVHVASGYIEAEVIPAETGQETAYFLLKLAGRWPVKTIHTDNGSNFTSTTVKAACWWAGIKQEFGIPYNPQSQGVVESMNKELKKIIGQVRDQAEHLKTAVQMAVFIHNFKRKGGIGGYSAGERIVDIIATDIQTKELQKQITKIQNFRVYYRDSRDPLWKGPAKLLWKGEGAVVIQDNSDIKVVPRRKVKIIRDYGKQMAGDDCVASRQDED

clearance [1] | pIC50 [2] | SMILES
62 mL/min/kg | 8.00 | CN(C)S(=O)(=O)c1c(CNC(=O)c2nc3n(c(=O)c2O)CCOC3(C)C)ccc(F)c1F
22 mL/min/kg | 7.96 | CNC(=O)c1cc(F)ccc1CNC(=O)c1nc2n(c(=O)c1O)CCOC2(C)C
11 mL/min/kg | 8.52 | Cc1cc(CNC(=O)c2nc3n(c(=O)c2O)CCOC3(C)C)ccc1F
29 mL/min/kg | 8.30 | CC1(C)OCCn2c1nc(C(=O)NCc1ccc(F)cc1N1CCOCC1)c(O)c2=O
